SMILES strings stand for the structures. Values after ≈ are worked out from the molar mass of the structure shown.

Type in all cases: functional
Assay [1] has as its system Streptococcus pyogenes. The experiment in a line: Compound was tested for antibacterial activity against Strep. pyogenes ATCC 19615. In short, it runs like this: (§1)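 MICs were found by agar dilution. Test compounds were dissolved in water or in dimethyl sulfoxide, and the mixture was added to the agar before it set.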
Assay [2] concerns Staphylococcus aureus. The experiment in a line: Compound was tested for antibacterial activity against Staphylococcus aureus ATCC 9144. The method, boiled down: as §1
For assay [3], the system named is Staphylococcus aureus. The assay can be described thus: Compound was tested for antibacterial activity against Staphylococcus aureus WSU-196E. In short, it runs like this:
as §1

In assay [4] the test system is Staphylococcus aureus. The experiment in a line: Compound was tested for antibacterial activity against Staphylococcus aureus ATCC 25923. In short, it runs like this: as §1
In assay [5] the test system is Staphylococcus epidermidis. The assay can be described thus: Compound was tested for antibacterial activity against Staph. epidermidis ATCC 12228. The method, boiled down:
as §1

Assay [6] deals with Bacillus subtilis. The assay can be described thus: Compound was tested for antibacterial activity against Bacillus subtilis ATCC E6051. The method, boiled down:
as §1

Assay [7] relates to Bacillus cereus. The experiment in a line: Compound was tested for antibacterial activity against Bacillus cereus WSU-60. In short, it runs like this:
as §1

The subject of assay [8] is Corynebacterium diphtheriae. The assay can be described thus: Compound was tested for antibacterial activity against Corynebacterium diphtheria WSU. In short, it runs like this: as §1
Assay [9] is filed under the species Rattus norvegicus. The assay can be described thus: Compound was tested for effect of glycoside on superoxide production in rat heart sarcosomes. Set-up: unit not given here. In short, it runs like this:
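Male Sprague-Dawley rat ventricles were homogenized in 100 mM KCl, 5 mM histidine, pH 7.3. The microsomal (sarcosomal) pellet was taken at 100000g and resuspended in 0.15 M K3PO4, 1 mM EDTA, pH 7.4. Sarcosomes came from six rats prepared concurrently. Each 1 mL reaction held acetylated cytochrome c (38-53 nmol), 300-500 µg protein and 0.1 mM compound. NADPH started the reaction. A550 rise was followed at 37 °C and reported as mean ± SEM, N = 3, with an F test.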

One may read the MIC as the lowest concentration found to suppress growth. Regarding `NC1C(OCc2ccc3c(c2)C(=O)c2ccccc2C3=O)OC(O)C(O)C1O` (configuration not stated), the MIC in assay [1] was 100 µg/mL (≈ 259 µM); in assay [2] it was greater than 200 µg/mL; in assay [3], greater than 200 µg/mL; in assay [4], greater than 200 µg/mL; in assay [5] it was 200 µg/mL (≈ 519 µM); in assay [6], greater than 200 µg/mL. Further, the MIC in [7] and in [8] was greater than 200 µg/mL in each case. Moreover, in assay [9], the Activity is on record as 2.31.

As to `NC1C(OCc2cc(O)c3c(c2O)C(=O)c2ccccc2C3=O)OC(O)C(O)C1O` (configuration not stated), the MIC in assay [1] was 10 µg/mL (≈ 24 µM); in assay [2], 50 µg/mL (≈ 120 µM); in [3], greater than 200 µg/mL; in assay [4] it was 100 µg/mL (≈ 240 µM); in [5], 20 µg/mL (≈ 47.9 µM); in [6], 50 µg/mL (≈ 120 µM). Moreover, the MIC in assay [7] worked out at 50 µg/mL (≈ 120 µM); in assay [8], 100 µg/mL (≈ 240 µM). For the same compound, in assay [9], the Activity was 12.8.

Take `NC1C(OCc2cc(O)c3c(c2)C(=O)c2cccc(O)c2C3=O)OC(O)C(O)C1O` (configuration not stated): the MIC was 10 µg/mL (≈ 24 µM) in [1]; 50 µg/mL (≈ 120 µM) in assay [2]; greater than 200 µg/mL in assay [3]; greater than 200 µg/mL in assay [4]; 20 µg/mL (≈ 47.9 µM) in assay [5]; greater than 200 µg/mL in assay [6]. Further, the MIC was determined as 200 µg/mL (≈ 479 µM) in assay [7] and 100 µg/mL (≈ 240 µM) in [8]. In [9], this compound gave an Activity of 10.1.

In the case of `NC1C(OCc2ccc3c(c2O)C(=O)c2ccccc2C3=O)OC(O)C(O)C1O` (configuration not stated), the minimum inhibitory concentration (MIC) in assay [1] is 20 µg/mL (≈ 49.8 µM); in assay [2], 200 µg/mL (≈ 498 µM); in assay [3] it was 200 µg/mL (≈ 498 µM); in assay [4] it was 200 µg/mL (≈ 498 µM); in assay [5] it was 20 µg/mL (≈ 49.8 µM); in assay [6], 50 µg/mL (≈ 125 µM). In addition, the MIC in assay [7] and in assay [8] was 100 µg/mL (≈ 249 µM) each time. The compound further returned an Activity in assay [9] of 5.49.

With `COc1cccc2c1C(=O)c1c(O)c3c(c(O)c1C2=O)C[C@@](O)(C(=O)CO)C[C@@H]3O[C@H]1C[C@H](N)[C@H](O)[C@H](C)O1` [DOXORUBICIN], the MIC in [1] was less than 5 µg/mL; in assay [2], 20 µg/mL (≈ 36.8 µM); in assay [3] it was 10 µg/mL (≈ 18.4 µM); in assay [4] it was 200 µg/mL (≈ 368 µM); in assay [5], less than 5 µg/mL; in assay [6] it was 20 µg/mL (≈ 36.8 µM). In addition, the results for the MIC in [7] and in [8] were 10 µg/mL (≈ 18.4 µM) and 20 µg/mL (≈ 36.8 µM), respectively.

On to `COc1cccc2c1C(=O)c1c(O)c3c(c(O)c1C2=O)C[C@@](O)(C(C)=O)C[C@@H]3O[C@H]1C[C@H](N)[C@H](O)[C@H](C)O1` [DAUNORUBICIN], for which the MIC in assay [1] is less than 5 µg/mL; in assay [2], less than 5 µg/mL; in assay [3], less than 5 µg/mL; in [4], 20 µg/mL (≈ 37.9 µM); in assay [5] it was less than 5 µg/mL; in assay [6], less than 5 µg/mL. In addition, the MIC in assay [7] and in [8] was less than 5 µg/mL throughout. The Activity in assay [9] is on record as 2.76.

For `NC1C(OCc2ccc3c(c2O)C(=O)c2c(O)cccc2C3=O)OC(O)C(O)C1O` (configuration not stated), the minimum inhibitory concentration (MIC) was 50 µg/mL (≈ 120 µM) in assay [1]; 200 µg/mL (≈ 479 µM) in [2]; 200 µg/mL (≈ 479 µM) in assay [3]; 100 µg/mL (≈ 240 µM) in assay [4]; 50 µg/mL (≈ 120 µM) in assay [5]; 50 µg/mL (≈ 120 µM) in assay [6]. Further, the MIC in [7] and in assay [8] was 50 µg/mL (≈ 120 µM) throughout. Also, the Activity in assay [9] was 10.5.

The values are drawn from ChEMBL document CHEMBL1123433, “Synthesis of anthraquinonyl glucosaminosides and studies on the influence of aglycone hydroxyl substitution on superoxide generation, DNA binding, and antimicrobial properties” (J Med Chem, 1986).
